Test results: ChEMBL document CHEMBL1240405, “Activity of a new cephalosporin, CXA-101 (FR264205), against beta-lactam-resistant Pseudomonas aeruginosa mutants selected in vitro and after antipseudomonal treatment of intensive care unit patients” (2010)
Converted amounts (≈) assume the structure as drawn.

Key:
Type in all cases: functional
Pseudomonas aeruginosa [1] = assay: Antimicrobial activity against beta-lactam resistant Pseudomonas aeruginosa PAO1 by broth microdilution method
How it was run: (§1)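 Broth microdilution MICs per CLSI M100-S18, over 0.12 to 256 μg/ml. Strains are PAO1 and its mutants. oprD mutants were selected overnight on Mueller-Hinton agar with 4 μg/ml imipenem, passaged antibiotic-free, then confirmed by oprD amplification and sequencing. PAO1 and ATCC 27853 were run alongside as quality controls.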

Pseudomonas aeruginosa [2] = assay: Antimicrobial activity against beta-lactam resistant Pseudomonas aeruginosa PAO1 deficient in ampD gene selected in vitro after antipseudomonal treatment of intensive care unit patient by broth microdilution method; how it was run: as §1
Pseudomonas aeruginosa [3] = assay: Antimicrobial activity against beta-lactam resistant Pseudomonas aeruginosa PAO1 deficient in ampD and ampDh3 gene selected in vitro after antipseudomonal treatment of intensive care unit patient by broth microdilution method; how it was run: as §1
Pseudomonas aeruginosa [4] = assay: Antimicrobial activity against beta-lactam resistant Pseudomonas aeruginosa PAO1 deficient in ampD, […] gene selected in vitro after antipseudomonal treatment of intensive care unit patient by broth microdilution method; how it was run: as §1
Pseudomonas aeruginosa [5] = assay: Antimicrobial activity against beta-lactam resistant Pseudomonas aeruginosa PAO1 deficient in ampD and dacB gene selected in vitro after antipseudomonal treatment of intensive care unit patient by broth microdilution method; how it was run: as §1
Pseudomonas aeruginosa [6] = assay: Antimicrobial activity against beta-lactam resistant Pseudomonas aeruginosa PAOD1 harboring oprD spontaneous mutant selected in vitro after antipseudomonal treatment of intensive care unit patient by broth microdilution method; how it was run: as §1
Pseudomonas aeruginosa [7] = assay: Antimicrobial activity against beta-lactam resistant Pseudomonas aeruginosa PAOD2 harboring oprD spontaneous mutant selected in vitro after antipseudomonal treatment of intensive care unit patient by broth microdilution method; how it was run: as §1
Pseudomonas aeruginosa [8] = assay: Antimicrobial activity against beta-lactam resistant Pseudomonas aeruginosa PAOD3 harboring oprD spontaneous mutant selected in vitro after antipseudomonal treatment of intensive care unit patient by broth microdilution method; how it was run: as §1
Pseudomonas aeruginosa [9] = assay: Antimicrobial activity against beta-lactam resistant Pseudomonas aeruginosa PAOD1 harboring oprD spontaneous mutant and deficient in ampD gene selected in vitro after antipseudomonal treatment of intensive care unit patient by broth microdilution method; how it was run: as §1
Pseudomonas aeruginosa [10] = assay: Antimicrobial activity against beta-lactam resistant Pseudomonas aeruginosa PAOD2 harboring oprD spontaneous mutant and deficient in ampD gene by selected in vitro after antipseudomonal treatment of intensive care unit patient by broth microdilution method; how it was run: as §1
Pseudomonas aeruginosa [11] = assay: Antimicrobial activity against beta-lactam resistant beta-lactam resistant Pseudomonas aeruginosa PAOD3 harboring oprD spontaneous mutant and deficient in ampD gene selected in vitro after antipseudomonal treatment of intensive care unit patient by broth microdilution method; how it was run: as §1
Pseudomonas aeruginosa [12] = assay: Antimicrobial activity against beta-lactam resistant Pseudomonas aeruginosa PAOD1 harboring oprD spontaneous mutant and deficient in dacB gene selected in vitro after antipseudomonal treatment of intensive care unit patient by broth microdilution method; how it was run: as §1
Pseudomonas aeruginosa [13] = assay: Antimicrobial activity against beta-lactam resistant Pseudomonas aeruginosa PAOD2 harboring oprD spontaneous mutant and deficient in dacB gene selected in vitro after antipseudomonal treatment of intensive care unit patient by broth microdilution method; how it was run: as §1
Pseudomonas aeruginosa [14] = assay: Antimicrobial activity against beta-lactam resistant Pseudomonas aeruginosa PAOD3 harboring oprD spontaneous mutant and deficient in dacB gene selected in vitro after antipseudomonal treatment of intensive care unit patient by broth microdilution method; how it was run: as §1
Pseudomonas aeruginosa [15] = assay: Antimicrobial activity against Pseudomonas aeruginosa clinical isolate selected in vitro after antipseudomonal treatment of intensive care unit patient by broth microdilution method
How it was run: (§2)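 MICs by standard CLSI broth microdilution (M100-S18) at 0.12 to 256 μg/ml. The isolates are sequential P. aeruginosa isolates that emerged during antipseudomonal therapy of patients in a Spanish ICU (2002–2003). P. aeruginosa PAO1 and ATCC 27853 were run in parallel for quality control.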

Pseudomonas aeruginosa [16] = assay: Antimicrobial activity against Ceftazidime resistant Pseudomonas aeruginosa clinical isolate selected in vitro after antipseudomonal treatment of intensive care unit patient by broth microdilution method; how it was run: as §2
Pseudomonas aeruginosa [17] = assay: Antimicrobial activity against cefipime resistant Pseudomonas aeruginosa clinical isolate selected in vitro after antipseudomonal treatment of intensive care unit patient by broth microdilution method; how it was run: as §2
Pseudomonas aeruginosa [18] = assay: Antimicrobial activity against PIP-tazobactam resistant Pseudomonas aeruginosa clinical isolate selected in vitro after antipseudomonal treatment of intensive care unit patient by broth microdilution method; how it was run: as §2
Pseudomonas aeruginosa [19] = assay: Antimicrobial activity against Imipenem resistant Pseudomonas aeruginosa clinical isolate selected in vitro after antipseudomonal treatment of intensive care unit patient by broth microdilution method; how it was run: as §2
Pseudomonas aeruginosa [20] = assay: Antimicrobial activity against meropenem resistant Pseudomonas aeruginosa clinical isolate selected in vitro after antipseudomonal treatment of intensive care unit patient by broth microdilution method; how it was run: as §2
Pseudomonas aeruginosa [21] = assay: Antimicrobial activity against ciprofloxacin resistant Pseudomonas aeruginosa clinical isolate selected in vitro after antipseudomonal treatment of intensive care unit patient by broth microdilution method; how it was run: as §2
Pseudomonas aeruginosa [22] = assay: Antimicrobial activity against multidrug resistant Pseudomonas aeruginosa clinical isolate selected in vitro after antipseudomonal treatment of intensive care unit patient by broth microdilution method; how it was run: as §2
Pseudomonas aeruginosa [23] = assay: Antimicrobial activity against pan-beta-lactam resistant Pseudomonas aeruginosa clinical isolate selected in vitro after antipseudomonal treatment of intensive care unit patient by broth microdilution method; how it was run: as §2
Pseudomonas aeruginosa [24] = assay: Antimicrobial activity against Pseudomonas aeruginosa AmpC overexpressing clinical isolate selected in vitro after antipseudomonal treatment of intensive care unit patient by broth microdilution method; how it was run: as §2
Pseudomonas aeruginosa [25] = assay: Antimicrobial activity against Pseudomonas aeruginosa by after 18-20 hrs agar dilution method
Pseudomonas aeruginosa [26] = assay: Antimicrobial activity against cefipime resistant Pseudomonas aeruginosa by microdilution method
Pseudomonas aeruginosa [27] = assay: Antimicrobial activity against cefipime resistant Pseudomonas aeruginosa overexpressing MexXY-OprM gene by microdilution method
Pseudomonas aeruginosa [28] = assay: Antimicrobial activity against metallo beta-lactamase producing Pseudomonas aeruginosa isolates
Pseudomonas aeruginosa [29] = assay: Antimicrobial activity against extended spectrum beta-lactamase producing Pseudomonas aeruginosa isolates by broth microdilution method
Pseudomonas aeruginosa [30] = assay: Antimicrobial activity against beta-lactam resistant Pseudomonas aeruginosa PA01 deficient in dacB gene by broth microdilution method; how it was run: as §1
Pseudomonas aeruginosa [31] = assay: Antimicrobial activity against Pseudomonas aeruginosa clinical isolate assessed as resistant isolates selected in vitro after antipseudomonal treatment of intensive care unit patient by CLSI method

Cn1c(N)c(NC(=O)NCCN)c[n+]1CC1=C(C(=O)O)N2C(=O)[C@@H](NC(=O)/C(=N\OC(C)(C)C(=O)[O-])c3nsc(N)n3)[C@H]2SC1 [CEFTOLOZANE]
MIC (Pseudomonas aeruginosa [1]): 0.5 µg/mL (≈ 0.75 µM) | MIC (Pseudomonas aeruginosa [2]): 0.5 µg/mL (≈ 0.75 µM) | MIC (Pseudomonas aeruginosa [3]): 1 µg/mL (≈ 1.5 µM) | MIC (Pseudomonas aeruginosa [4]): 1 µg/mL (≈ 1.5 µM) | MIC (Pseudomonas aeruginosa [5]): 2 µg/mL (≈ 3 µM) | MIC (Pseudomonas aeruginosa [6]): 0.5 µg/mL (≈ 0.75 µM) | MIC (Pseudomonas aeruginosa [7]): 0.5 µg/mL (≈ 0.75 µM) | MIC (Pseudomonas aeruginosa [8]): 0.5 µg/mL (≈ 0.75 µM) | MIC (Pseudomonas aeruginosa [9]): 0.5 µg/mL (≈ 0.75 µM) | MIC (Pseudomonas aeruginosa [10]): 0.5 µg/mL (≈ 0.75 µM) | MIC (Pseudomonas aeruginosa [11]): 0.5 µg/mL (≈ 0.75 µM) | MIC (Pseudomonas aeruginosa [12]): 0.5 µg/mL (≈ 0.75 µM) | MIC (Pseudomonas aeruginosa [13]): 0.5 µg/mL (≈ 0.75 µM) | MIC (Pseudomonas aeruginosa [14]): 0.5 µg/mL (≈ 0.75 µM) | MIC50 (Pseudomonas aeruginosa [15]): 0.5 µg/mL (≈ 0.75 µM) | MIC80 (Pseudomonas aeruginosa [15]): 0.53 µg/mL (≈ 0.795 µM) | MIC90 (Pseudomonas aeruginosa [15]): 2 µg/mL (≈ 3 µM) | GM MIC (Pseudomonas aeruginosa [16]): 0.94 µg/mL | MIC50 (Pseudomonas aeruginosa [16]): 1 µg/mL (≈ 1.5 µM) | MIC90 (Pseudomonas aeruginosa [16]): 4 µg/mL (≈ 6 µM) | GM MIC (Pseudomonas aeruginosa [17]): 0.91 µg/mL | MIC50 (Pseudomonas aeruginosa [17]): 1 µg/mL (≈ 1.5 µM) | MIC90 (Pseudomonas aeruginosa [17]): 4 µg/mL (≈ 6 µM) | GM MIC (Pseudomonas aeruginosa [18]): 1.59 µg/mL | MIC50 (Pseudomonas aeruginosa [18]): 1 µg/mL | MIC90 (Pseudomonas aeruginosa [18]): 4 µg/mL | GM MIC (Pseudomonas aeruginosa [19]): 0.84 µg/mL | MIC50 (Pseudomonas aeruginosa [19]): 0.5 µg/mL (≈ 0.75 µM) | MIC90 (Pseudomonas aeruginosa [19]): 4 µg/mL (≈ 6 µM) | GM MIC (Pseudomonas aeruginosa [20]): 0.86 µg/mL | MIC50 (Pseudomonas aeruginosa [20]): 0.5 µg/mL (≈ 0.75 µM) | MIC90 (Pseudomonas aeruginosa [20]): 4 µg/mL (≈ 6 µM) | MIC (Pseudomonas aeruginosa [21]): 0.88 µg/mL (≈ 1.32 µM) | MIC50 (Pseudomonas aeruginosa [21]): 1 µg/mL (≈ 1.5 µM) | MIC90 (Pseudomonas aeruginosa [21]): 4 µg/mL (≈ 6 µM) | MIC (Pseudomonas aeruginosa [22]): 1.83 µg/mL (≈ 2.74 µM) | MIC (Pseudomonas aeruginosa [23]): 2.53 µg/mL (≈ 3.79 µM) | MIC (Pseudomonas aeruginosa [24]): 0.71 µg/mL (≈ 1.06 µM) | MIC50 (Pseudomonas aeruginosa [24]): 1 µg/mL (≈ 1.5 µM) | MIC90 (Pseudomonas aeruginosa [24]): 4 µg/mL (≈ 6 µM) | Ratio (Pseudomonas aeruginosa [25]): -0.5 | MIC (Pseudomonas aeruginosa [26]): 1 µg/mL (≈ 1.5 µM) | MIC (Pseudomonas aeruginosa [27]): 1 µg/mL (≈ 1.5 µM) | Ratio (Pseudomonas aeruginosa [28]): 0.25 | MIC (Pseudomonas aeruginosa [29]): > 8 µg/mL | MIC (Pseudomonas aeruginosa [30]): 1 µg/mL (≈ 1.5 µM)

C[C@@H](O)[C@H]1C(=O)N2C(C(=O)O)=C(SCCNC=N)C[C@H]12 [IMIPENEM ANHYDROUS]
MIC (Pseudomonas aeruginosa [1]): 2 µg/mL (≈ 6.68 µM) | MIC (Pseudomonas aeruginosa [2]): 2 µg/mL (≈ 6.68 µM) | MIC (Pseudomonas aeruginosa [3]): 2 µg/mL (≈ 6.68 µM) | MIC (Pseudomonas aeruginosa [4]): 1 µg/mL (≈ 3.34 µM) | MIC (Pseudomonas aeruginosa [5]): 2 µg/mL (≈ 6.68 µM) | MIC (Pseudomonas aeruginosa [6]): 16 µg/mL (≈ 53.4 µM) | MIC (Pseudomonas aeruginosa [7]): 8 µg/mL (≈ 26.7 µM) | MIC (Pseudomonas aeruginosa [8]): 16 µg/mL (≈ 53.4 µM) | MIC (Pseudomonas aeruginosa [9]): 16 µg/mL (≈ 53.4 µM) | MIC (Pseudomonas aeruginosa [10]): 16 µg/mL (≈ 53.4 µM) | MIC (Pseudomonas aeruginosa [11]): 16 µg/mL (≈ 53.4 µM) | MIC (Pseudomonas aeruginosa [12]): 16 µg/mL (≈ 53.4 µM) | MIC (Pseudomonas aeruginosa [13]): 16 µg/mL (≈ 53.4 µM) | MIC (Pseudomonas aeruginosa [14]): 16 µg/mL (≈ 53.4 µM) | Activity (Pseudomonas aeruginosa [31]): 57% | MIC (Pseudomonas aeruginosa [30]): 2 µg/mL (≈ 6.68 µM)

C[C@@H](O)[C@H]1C(=O)N2C(C(=O)O)=C(S[C@@H]3CN[C@H](C(=O)N(C)C)C3)[C@H](C)[C@H]12 [MEROPENEM]
MIC (Pseudomonas aeruginosa [1]): 0.5 µg/mL (≈ 1.3 µM) | MIC (Pseudomonas aeruginosa [2]): 2 µg/mL (≈ 5.22 µM) | MIC (Pseudomonas aeruginosa [3]): 2 µg/mL (≈ 5.22 µM) | MIC (Pseudomonas aeruginosa [4]): 1 µg/mL (≈ 2.61 µM) | MIC (Pseudomonas aeruginosa [5]): 2 µg/mL (≈ 5.22 µM) | MIC (Pseudomonas aeruginosa [6]): 1 µg/mL (≈ 2.61 µM) | MIC (Pseudomonas aeruginosa [7]): 2 µg/mL (≈ 5.22 µM) | MIC (Pseudomonas aeruginosa [8]): 2 µg/mL (≈ 5.22 µM) | MIC (Pseudomonas aeruginosa [9]): 8 µg/mL (≈ 20.9 µM) | MIC (Pseudomonas aeruginosa [10]): 8 µg/mL (≈ 20.9 µM) | MIC (Pseudomonas aeruginosa [11]): 8 µg/mL (≈ 20.9 µM) | MIC (Pseudomonas aeruginosa [12]): 4 µg/mL (≈ 10.4 µM) | MIC (Pseudomonas aeruginosa [13]): 4 µg/mL (≈ 10.4 µM) | MIC (Pseudomonas aeruginosa [14]): 4 µg/mL (≈ 10.4 µM) | Activity (Pseudomonas aeruginosa [31]): 52% | MIC (Pseudomonas aeruginosa [30]): 0.5 µg/mL (≈ 1.3 µM)

CCN1CCN(C(=O)N[C@@H](C(=O)N[C@@H]2C(=O)N3[C@@H]2SC(C)(C)[C@@H]3C(=O)O)c2ccccc2)C(=O)C1=O [PIPERACILLIN]
MIC (Pseudomonas aeruginosa [1]): 4 µg/mL (≈ 7.73 µM) | MIC (Pseudomonas aeruginosa [2]): 16 µg/mL (≈ 30.9 µM) | MIC (Pseudomonas aeruginosa [3]): 128 µg/mL (≈ 247 µM) | MIC (Pseudomonas aeruginosa [4]): 64 µg/mL (≈ 124 µM) | MIC (Pseudomonas aeruginosa [5]): 64 µg/mL (≈ 124 µM) | MIC (Pseudomonas aeruginosa [6]): > 256 µg/mL | MIC (Pseudomonas aeruginosa [7]): 4 µg/mL (≈ 7.73 µM) | MIC (Pseudomonas aeruginosa [8]): 4 µg/mL (≈ 7.73 µM) | MIC (Pseudomonas aeruginosa [9]): 4 µg/mL (≈ 7.73 µM) | MIC (Pseudomonas aeruginosa [10]): 32 µg/mL (≈ 61.8 µM) | MIC (Pseudomonas aeruginosa [11]): 64 µg/mL (≈ 124 µM) | MIC (Pseudomonas aeruginosa [12]): 64 µg/mL (≈ 124 µM) | MIC (Pseudomonas aeruginosa [13]): 64 µg/mL (≈ 124 µM) | MIC (Pseudomonas aeruginosa [14]): 64 µg/mL (≈ 124 µM) | MIC (Pseudomonas aeruginosa [30]): 64 µg/mL (≈ 124 µM)
